Screening data deposited in PubChem BioAssay by The Scripps Research Institute Molecular Screening Center.
Only some compounds are listed: those with a hit (about 4.6% of all), similar ones and a draw of the others.
CHO parental Ca: counter-screen for OX1R antagonists: effect in parental CHO cells. parental CHO-K1, ATP-induced calcium, Fluo-8 fluorescence. inhibition, % at 5.6 µM. 330,000 compounds, 0.63% hits;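 active = inhibition above that plate's mean sample inhibition plus 3 SD, cut at about 26% in these data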;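 note: 0% = ATP-challenged DMSO wells and 100% = DMSO wells without ATP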
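Test system: untransfected parental CHO cell line. Compound: one dose, 5.6 µM nominal. Detection: intracellular calcium via Fluo-8 no-wash fluorescent dye. Measure: % inhibition. Benchmarks: ATP-challenged DMSO wells low, unchallenged DMSO wells high.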
OX1R antag-1: antagonists of human orexin 1 receptor (OX1R); AID 485270; 330,000 compounds, 1.8% hits; inhibition, % at 6.6 µM; OX1R-expressing cells, FRET antagonist read-out; in the data active = inhibition mostly above about 38%, no sharp cut-off; inactive = mostly below about 40%;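 note: 0% = agonist challenge alone and 100% = reference antagonist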
Target sequence (O43613 whole entry, looked up): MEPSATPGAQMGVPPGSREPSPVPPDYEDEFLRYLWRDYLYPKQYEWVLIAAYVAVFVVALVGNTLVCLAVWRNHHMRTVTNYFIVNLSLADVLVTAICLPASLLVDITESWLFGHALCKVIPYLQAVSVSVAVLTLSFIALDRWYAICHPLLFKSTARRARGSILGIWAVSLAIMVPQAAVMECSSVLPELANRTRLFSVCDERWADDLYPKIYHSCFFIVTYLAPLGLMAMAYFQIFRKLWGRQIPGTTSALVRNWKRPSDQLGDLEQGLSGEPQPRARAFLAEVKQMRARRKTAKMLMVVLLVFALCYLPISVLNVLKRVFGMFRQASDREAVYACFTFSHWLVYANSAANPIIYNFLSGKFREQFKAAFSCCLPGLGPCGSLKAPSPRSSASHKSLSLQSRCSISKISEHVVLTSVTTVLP
TAAR1 antag: antagonists of human TAAR1; inhibition, % at 3 µM; CHO RD-HGA16 TAAR1, Fluo-8 calcium fluorescence, antagonist; AID 624466; 360,000 compounds, 1.5% hits; Q96RJ0;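 active = inhibition above a per-plate cutoff, the mean inhibition of test compounds on that plate plus 3 SD, cut at about 49% in these data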;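 note: 0% = DMSO plus EC80 beta-PEA response and 100% = DMSO alone without agonist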
Target sequence (Q96RJ0 whole entry, looked up): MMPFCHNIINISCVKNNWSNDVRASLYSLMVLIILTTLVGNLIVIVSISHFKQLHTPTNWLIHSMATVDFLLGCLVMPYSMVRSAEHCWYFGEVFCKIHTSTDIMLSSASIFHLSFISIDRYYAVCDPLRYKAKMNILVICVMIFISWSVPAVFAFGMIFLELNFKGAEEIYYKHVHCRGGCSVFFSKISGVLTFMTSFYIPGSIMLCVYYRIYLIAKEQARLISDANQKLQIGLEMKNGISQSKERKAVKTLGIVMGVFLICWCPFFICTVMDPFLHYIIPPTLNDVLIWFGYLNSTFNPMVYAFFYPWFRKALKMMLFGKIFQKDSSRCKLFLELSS
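Material: CHO RD-HGA16 cells bearing hTAAR1; compound dosing: one-point dosing, 3 µM nominal final; schedule: dye loading 75 min at 37 °C, then 30 min room temperature; measured by: calcium fluorescence with Fluo-8; control set: vehicle and agonist controls; replication: n of 1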
TAAR1 agonist: agonists of human TAAR1; Q96RJ0; CHO RD-HGA16 TAAR1, Fluo-8 calcium fluorescence; vehicle wells 0%, saturating PEA agonist 100%; activation, % at 3 µM; 360,000 compounds, 0.99% hits; AID 624467;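 active = activation above the mean activation of all test compounds in the run plus 3 SD, cut at about 38% in these data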
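Test system: RD-HGA16 (CHO) cells co-expressing Gα16 and hTAAR1 / Benchmarks: DMSO vehicle as 0%, PEA at EC100 as 100% / Repeats: no replicates (n 1) / Measure: % activation from peak over basal fluorescence ratio, DMSO-to-PEA scaled / Timing: 17-24 h plating, Fluo-8 75 min 37 °C, 30 min RT / Technique: kinetic Fluo-8 calcium fluorescence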
OX1R antag-2: antagonists of human orexin 1 receptor | CHO/OX1R cells, Fluo-8 calcium fluorescence, orexin A | inhibition, % at 5 µM | 330,000 compounds, 0.43% hits;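 active = inhibition above its plate's threshold, mean inhibition of all tested compounds on the plate plus 3 SD, cut at about 37% in these data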;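 note: 0% = orexin A challenge wells and 100% = SB-334867-A antagonist wells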
GPR7 antagonist: blocks human GPR7 receptor signaling; GPR7-expressing cells, fluorescence antagonist assay; inhibition, % at 4.4 µM; AID 1861; P48145; 290,000 compounds, 1.1% hits; in the data active = inhibition above about 16%, passing the limit was not always enough;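 note: cells stimulated with the agonist NPW; 0% = agonist with vehicle and 100% = vehicle without agonist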
TAAR1 ag confirm: confirmation of human TAAR1 agonists; shares compounds with TAAR1 agonist; CHO RD-HGA16 TAAR1, Fluo-8 calcium fluorescence; scaled: DMSO 0%, maximal phenethylamine 100%; activation, % at 3 µM; 2,400 compounds, 82% hits;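 active = activation above a cutoff set at the run's mean compound activation plus 3 SD, cut at about 39% in these data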
Ga16 ag counter: counter-screen for TAAR1 agonists: nonselective agonists in parental cells; CHO-Ga16 parental, Fluo-8 calcium fluorescence; normalized to maximal ATP response, DMSO zero; 2,400 compounds, 50% hits; AID 651787; shares compounds with TAAR1 agonist; activation, % at 3 µM;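 active = activation above the run cutoff, the mean activation over all tested wells plus 3 SD, cut at about 12% in these data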;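 note: 0% = DMSO wells and 100% = maximal ATP response on the peak over basal ratio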
TAAR1 desens: human TAAR1 agonist that also desensitizes the receptor; shares compounds with TAAR1 agonist; CHO RD-HGA16 hTAAR1, Fluo-8 calcium, beta-PEA response inhibition; inhibition, % at 3 µM; 2,400 compounds, 46% hits;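 active = inhibition above the run cutoff, the mean inhibition of all test compounds plus 3 SD, cut at about 49% in these data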;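 note: beta-PEA stimulus applied at its EC80; loss of beta-PEA calcium signal after compound pretreatment read as receptor desensitization; 0% = DMSO with beta-PEA at EC80 and 100% = DMSO alone without agonist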
Ga16 nonsel ant: nonselective Ga16 antagonist in TAAR1 agonist counter-screen; shares compounds with TAAR1 agonist; CHO-Ga16 ATP-induced calcium, Fluo-8 fluorescence; inhibition, % at 3 µM; 2,400 compounds, 39% hits;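 active = inhibition above the plate's mean compound inhibition plus 3 SD, computed per plate, cut at about 22% in these data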;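 note: 0% = EC80 ATP with DMSO and 100% = DMSO wells without ATP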
Starred values were filed as active, the others as inactive.

Results for CSc1ncccc1C(=O)Nc1ccc(OC(F)(F)F)cc1 ?
CHO parental Ca: -1; OX1R antag-1: 13; TAAR1 antag: 4; TAAR1 agonist: 2; OX1R antag-2: 3; GPR7 antagonist: 8

Results for Cc1ccccc1NC(=S)N(C)CCc1ccccn1 ?
CHO parental Ca: -8; OX1R antag-1: 7; TAAR1 antag: 7; TAAR1 agonist: 58*; OX1R antag-2: -7; GPR7 antagonist: -2; TAAR1 ag confirm: 61*; Ga16 ag counter: 2; TAAR1 desens: 15; Ga16 nonsel ant: 8

How did COc1ccc(NC(=O)CN(C)C(=O)Cc2ccc(-c3ccccc3)cc2)cc1 do in these assays?
CHO parental Ca: -13; OX1R antag-1: 5; TAAR1 antag: 5; TAAR1 agonist: 3; OX1R antag-2: -5

What do the screens show for `COc1cccc(O)c1CN1CCC(C(=O)Nc2ccc(-c3cccc(C)c3)cc2)CC1`?
CHO parental Ca: 1; OX1R antag-1: 3; TAAR1 antag: 34; TAAR1 agonist: 53*; OX1R antag-2: -2; GPR7 antagonist: 0; TAAR1 ag confirm: 33; Ga16 ag counter: 18*; TAAR1 desens: 41; Ga16 nonsel ant: 37*

How did O=[N+]([O-])c1ccc(N/N=C/c2cccc(O)c2)cc1 do in these assays?
CHO parental Ca: 14; OX1R antag-1: 1; TAAR1 antag: 46; TAAR1 agonist: 59*; OX1R antag-2: -11; GPR7 antagonist: 22; TAAR1 ag confirm: 43*; Ga16 ag counter: 7; TAAR1 desens: 25; Ga16 nonsel ant: 16

What do the screens show for `Cc1ccc(C(=O)NNC(=S)NC(=O)c2ccc(Cl)cc2Cl)cc1`?
CHO parental Ca: 45*; OX1R antag-1: 1; TAAR1 antag: 108*; TAAR1 agonist: 172*; OX1R antag-2: 57*; GPR7 antagonist: 14; TAAR1 ag confirm: 161*; Ga16 ag counter: 123*; TAAR1 desens: 107*; Ga16 nonsel ant: 101*

What do the screens show for `Cc1cc(/C=C2\SC(=S)N(Cc3ccco3)C2=O)c(C)n1-c1ccccc1`?
CHO parental Ca: 2; OX1R antag-1: 17; TAAR1 antag: 14; TAAR1 agonist: 2; OX1R antag-2: 7; GPR7 antagonist: -2

Results for CCC(=O)Nc1cccc(C2=NOC3(C2)C[C@H](C(N)=O)N(C(=O)Cc2ccc([N+](=O)[O-])cc2)C3)c1 (some centres undefined) ?
CHO parental Ca: 0; OX1R antag-1: 22; TAAR1 antag: -7; TAAR1 agonist: 7; OX1R antag-2: 2

How did Cc1ccc(NC(=O)/C(=C/c2cccc([N+](=O)[O-])c2)NC(=O)C2CCCCC2)cc1 do in these assays?
CHO parental Ca: -18; OX1R antag-1: 5; TAAR1 antag: -14; TAAR1 agonist: 3; OX1R antag-2: -28; GPR7 antagonist: -1

How did O=C(Nc1c(-c2cccs2)nc2ccccn12)c1ccccc1F do in these assays?
CHO parental Ca: -23; OX1R antag-1: 39; TAAR1 antag: -23; TAAR1 agonist: 3; OX1R antag-2: -38; GPR7 antagonist: -14

Results for O=C(COC(=O)Cn1cnc2ccccc2c1=O)Nc1ccc(Cl)cc1 ?
CHO parental Ca: -17; OX1R antag-1: 12; TAAR1 antag: 14; TAAR1 agonist: 49*; OX1R antag-2: -17; GPR7 antagonist: -6; TAAR1 ag confirm: 66*; Ga16 ag counter: 2; TAAR1 desens: 28; Ga16 nonsel ant: 4

What do the screens show for `COc1ccc(NC(=O)C2CC(=O)OC2c2ccccc2)cc1` (centres undefined)?
CHO parental Ca: -3; OX1R antag-1: 1; TAAR1 antag: -7; TAAR1 agonist: 51*; OX1R antag-2: -10; GPR7 antagonist: -5; TAAR1 ag confirm: 2; Ga16 ag counter: 1; TAAR1 desens: 3; Ga16 nonsel ant: 12

What do the screens show for `Cc1cc(C)c2c(=O)n(CC(=O)Nc3cccc(F)c3)sc2n1`?
CHO parental Ca: 22; OX1R antag-1: 17; TAAR1 antag: 72*; TAAR1 agonist: 70*; OX1R antag-2: 6; GPR7 antagonist: -14; TAAR1 ag confirm: 95*; Ga16 ag counter: 54*; TAAR1 desens: 88*; Ga16 nonsel ant: 60*

Results for O=C(CSc1nc2[nH]ncc2c(=O)[nH]1)NCCc1ccccc1 ?
CHO parental Ca: -8; OX1R antag-1: 2; TAAR1 antag: 12; TAAR1 agonist: 57*; OX1R antag-2: 12; GPR7 antagonist: -1; TAAR1 ag confirm: 29; Ga16 ag counter: 0; TAAR1 desens: 13; Ga16 nonsel ant: 10

Results for CCOCCCNC(=O)C1CCN(S(=O)(=O)c2ccc3nc4c(c(C(=O)O)c3c2)CCCCC4)CC1 ?
CHO parental Ca: -6; OX1R antag-1: 10; TAAR1 antag: -10; TAAR1 agonist: 3; OX1R antag-2: -13; GPR7 antagonist: -15

What do the screens show for `CCN(CC)C(=O)Cn1cc(S(=O)(=O)CC(=O)NCCc2ccc(OC)c(OC)c2)c2ccccc21`?
CHO parental Ca: -17; OX1R antag-1: 18; TAAR1 antag: -15; TAAR1 agonist: 0; OX1R antag-2: -25; GPR7 antagonist: -13

How did Nc1ccccc1CCc1ccccc1N do in these assays?
TAAR1 antag: -8; TAAR1 agonist: 0

Results for COc1cc2c(cc1OC)C1C/C(=N\O)C(CC(C)C)CN1CC2 (centres undefined) ?
CHO parental Ca: -25; OX1R antag-1: 29; TAAR1 antag: -4; TAAR1 agonist: 27; OX1R antag-2: -22; GPR7 antagonist: 5

How did CN(CCc1ccccc1)C(C(=O)Nc1ccc2c(c1)OCCO2)c1ccnc2ccccc12 (centres undefined) do in these assays?
TAAR1 antag: 53*; TAAR1 agonist: 61*; TAAR1 ag confirm: 78*; Ga16 ag counter: 7; TAAR1 desens: 42; Ga16 nonsel ant: 12

What do the screens show for `O=C(Nc1cccnc1)c1ccc(-c2ccc(Cl)cc2)o1`?
CHO parental Ca: -27; OX1R antag-1: 46; TAAR1 antag: -6; TAAR1 agonist: 1; OX1R antag-2: -28; GPR7 antagonist: -8

Results for CN(CCc1ccccc1)C(=O)CC1C(=O)NCCN1Cc1ccccn1 (centres undefined) ?
TAAR1 antag: 42; TAAR1 agonist: 63*; TAAR1 ag confirm: 71*; Ga16 ag counter: 3; TAAR1 desens: 60*; Ga16 nonsel ant: 8

Results for O=C(CCCC(=O)NN=Cc1cccc(O)c1)NN=Cc1cccc(O)c1 ?
TAAR1 antag: 5; TAAR1 agonist: 27
